Results from ChEMBL document CHEMBL1148422, “N-isoquinolin-5-yl-N'-aralkyl-urea and -amide antagonists of human vanilloid receptor 1” (Bioorg Med Chem Lett, 2004).

Legend:
[1] = molecular target: T1, Transient receptor potential cation channel subfamily V member 1 (Homo sapiens, UniProt Q8NER1); test: Binding affinity towards human vanilloid receptor subtype 1 expressed in HEK293 cell membrane using [3H]-RTX as radioligand.; format: cell membranes
Summary of the method: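 Membranes from hVR1/HEK293 cells homogenized twice with a Polytron in 20 mM HEPES pH 7.4 with 5.8 mM NaCl, 320 mM sucrose, 2 mM MgCl2, 0.75 mM CaCl2 and 5 mM KCl. Spun at 3000 rpm for 10 min; supernatant spun at 18,000 rpm for 20 min; pellet taken up in assay buffer.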

[2] = molecular target: T1, Transient receptor potential cation channel subfamily V member 1; test: Antagonistic activity towards human vanilloid receptor subtype 1 expressed in HEK293 cell […], as inhibition of agonist-induced intracellular [Ca2+] levels.; format: functional, cell-based

T1 sequence (Q8NER1 whole entry): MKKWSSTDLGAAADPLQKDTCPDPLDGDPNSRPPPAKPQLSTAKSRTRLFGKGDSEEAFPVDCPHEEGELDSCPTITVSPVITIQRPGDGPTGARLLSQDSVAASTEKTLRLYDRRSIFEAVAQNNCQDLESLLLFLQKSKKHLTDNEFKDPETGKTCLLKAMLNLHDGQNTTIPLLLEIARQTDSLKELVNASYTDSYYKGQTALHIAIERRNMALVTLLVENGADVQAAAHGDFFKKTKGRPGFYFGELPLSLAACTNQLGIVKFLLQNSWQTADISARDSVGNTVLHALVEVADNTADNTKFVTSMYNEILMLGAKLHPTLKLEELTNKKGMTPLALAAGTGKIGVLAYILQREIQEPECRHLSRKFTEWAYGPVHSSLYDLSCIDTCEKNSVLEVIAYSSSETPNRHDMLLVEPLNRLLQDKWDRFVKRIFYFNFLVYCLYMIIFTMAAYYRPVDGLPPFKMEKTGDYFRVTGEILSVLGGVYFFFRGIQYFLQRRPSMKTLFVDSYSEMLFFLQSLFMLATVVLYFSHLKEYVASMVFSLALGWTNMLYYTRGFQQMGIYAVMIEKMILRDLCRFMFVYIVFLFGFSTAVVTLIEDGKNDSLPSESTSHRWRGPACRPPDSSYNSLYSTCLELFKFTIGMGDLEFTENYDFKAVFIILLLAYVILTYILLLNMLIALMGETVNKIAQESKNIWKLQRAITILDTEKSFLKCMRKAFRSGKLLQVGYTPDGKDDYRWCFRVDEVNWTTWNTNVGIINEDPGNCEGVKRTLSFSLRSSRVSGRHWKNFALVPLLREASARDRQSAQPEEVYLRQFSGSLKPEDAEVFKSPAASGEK

SMILES	Ki [1]	IC50 [2]
CCCCCc1ccc(C(=O)Nc2cccc3cnccc23)cc1	71 nM	2400 nM
CC(C)(C)c1ccc(CCNC(=O)Nc2cccc3cnccc23)cc1		3 nM
O=C(/C=C/c1ccccc1)Nc1cccc2cnccc12		1500 nM
O=C(CCc1ccc(C(F)(F)F)cc1)Nc1cccc2cnccc12	60 nM	38 nM
O=C(NCc1ccc(Cl)c(C(F)(F)F)c1)Nc1cccc2cnccc12	0.8 nM	6 nM
O=C(Nc1cc(C(F)(F)F)cc(C(F)(F)F)c1)Nc1cccc2cnccc12	1.4 nM	32 nM
O=C(NCc1ccc(Cl)c(Cl)c1)Nc1cccc2cnccc12	9 nM	4 nM
O=C(NCc1ccc(Cl)cc1)Nc1cccc2cnccc12		6 nM
CCC(C)(C)c1ccc(CCC(=O)Nc2cccc3cnccc23)cc1	4 nM	13 nM
O=C(NCCc1ccc(Cl)c(Cl)c1)Nc1cccc2cnccc12	17 nM	10 nM
CC(C)(C)c1ccc(CNC(=O)Nc2cccc3cnccc23)cc1	0.3 nM	3 nM
COc1ccc(CNC(=O)Nc2cccc3cnccc23)cc1		45 nM
O=C(NCCc1ccccc1)Nc1cccc2cnccc12		1000 nM
O=C(NCCc1ccc(C(F)(F)F)cc1)Nc1cccc2cnccc12	22 nM	19 nM
CC(C)(C)c1ccc(CCC(=O)Nc2cccc3cnccc23)cc1	11 nM	410 nM
O=C(NCCc1ccc(OC(F)(F)F)cc1)Nc1cccc2cnccc12		11 nM
O=C(NCc1cccc(C(F)(F)F)c1)Nc1cccc2cnccc12	23 nM	11 nM
O=C(Nc1ccc(Cl)c(Cl)c1)Nc1cccc2cnccc12	17 nM	170 nM
CC(C)(C)c1ccc(/C=C/C(=O)Nc2cccc3cnccc23)cc1	1.2 nM	5 nM
O=C(NCCc1cccc(C(F)(F)F)c1)Nc1cccc2cnccc12		19 nM
O=C(Nc1cccc(C(F)(F)F)c1)Nc1cccc2cnccc12	19 nM	32 nM
O=C(NCc1ccc(OC(F)(F)F)cc1)Nc1cccc2cnccc12	1.3 nM	3 nM
O=C(NCc1ccc(C(F)(F)F)cc1)Nc1cccc2cnccc12	5 nM	3 nM
CCCCc1ccc(NC(=O)Nc2cccc3cnccc23)cc1	330 nM	490 nM
COc1ccc(CCNC(=O)Nc2cccc3cnccc23)cc1		680 nM
